Results taken from ChEMBL document CHEMBL1221201, “Extension of Drosophila melanogaster life span with a GPCR peptide inhibitor” (Nat Chem Biol, 2007).
pIC50, pKd: −log10 of the molar value. One block for each compound: values may come before it. Activity calls are given as the source filed them. No cut-off for these calls is given here.

Legend:
[1] = biological target: T1, G-protein coupled receptor Mth (Drosophila melanogaster, UniProt O97148); test: Inhibition of Drosophila melanogaster Mth […] transfected into human HEK cells assessed as inhibition of N-Stunted-induced Mth signaling; type: cell-based, HEK293
T1 sequence (O97148 whole entry): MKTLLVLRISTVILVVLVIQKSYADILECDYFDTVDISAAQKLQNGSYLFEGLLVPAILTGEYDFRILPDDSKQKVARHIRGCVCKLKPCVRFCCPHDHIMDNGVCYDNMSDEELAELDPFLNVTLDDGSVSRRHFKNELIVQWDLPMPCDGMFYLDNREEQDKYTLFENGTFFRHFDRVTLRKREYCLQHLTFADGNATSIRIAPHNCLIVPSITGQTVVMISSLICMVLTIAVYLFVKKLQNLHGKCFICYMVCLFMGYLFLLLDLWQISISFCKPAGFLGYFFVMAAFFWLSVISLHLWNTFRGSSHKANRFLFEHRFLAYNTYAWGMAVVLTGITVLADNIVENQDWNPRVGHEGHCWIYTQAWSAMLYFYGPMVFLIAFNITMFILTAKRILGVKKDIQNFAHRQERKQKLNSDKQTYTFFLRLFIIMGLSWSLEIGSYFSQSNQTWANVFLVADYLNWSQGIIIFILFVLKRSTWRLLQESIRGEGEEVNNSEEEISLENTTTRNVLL
Outline: (§1)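 HEK 293 cells stably expressing Mth-B were plated on Matrigel and loaded with 4 μM Fluo-4 (45 min at room temperature, then 15 min at 37 °C) in HEPES pH 7.5 HBSS buffer with BSA and 2.5 mM probenecid. After baseline readings, antagonist was added, followed by agonist peptide. Calcium fluorescence (ex 494/em 520 nm) was read for ~5 min. Values were background-subtracted and fitted to sigmoidal curves.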

[2] = biological target: T1, G-protein coupled receptor Mth; test: Binding affinity to Drosophila melanogaster Mth ectodomain
Outline: (§2)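 Mth ectodomain (His6-tagged, C-terminal biotinylation tag, expressed in baculovirus-infected High 5 cells, biotinylated with BirA) immobilized at ~500 RU. Peptide was injected at the indicated concentrations, 45 μl per injection. Sensorgrams were double-referenced against a negative control flow cell and averaged buffer blanks. Kinetic parameters came from a global fit to a 1:1 bimolecular interaction model.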

[3] = biological target: T2, G-protein coupled receptor Mth (Drosophila melanogaster) (UniProt O97148); test: Inhibition of Drosophila melanogaster Mth […] transfected into human HEK cells assessed as inhibition of N-Stunted-induced Mth signaling up to 10 uM; type: cell-based; conditions: HEK293; outline: as §1
T2 sequence (whole entry): T1 sequence (O97148 whole entry)

[4] = biological target: T2, G-protein coupled receptor Mth (Drosophila melanogaster); test: Binding affinity to Drosophila melanogaster Mth ectodomain transfected in CHO cells up to 5 uM by SPR
Drosophila melanogaster [5] = test: Displacement of radiolabeled full-length R8-01 mRNA from Drosophila melanogaster Mth ectodomain at 10 uM
Outline: (§3)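 35S-methionine-labelled RNA-peptide fusions were RNase-treated and bound to Mth ectodomain immobilized on NeutrAvidin-agarose (~1 mg Mth per ml matrix). For competition, unlabelled peptide at various concentrations was included in the binding buffer during the initial binding step.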

Drosophila melanogaster [6] = test: Displacement of radiolabeled 30-mer synthetic peptide mRNA from Drosophila melanogaster Mth ectodomain at 30 uM; outline: as §3
Drosophila melanogaster [7] = test: Displacement of radiolabeled full-length R8-01 mRNA from Drosophila melanogaster Mth ectodomain up to 150 uM; outline: as §3
Drosophila melanogaster [8] = test: Increase in maximal life span of Drosophila melanogaster GAL4/UAS--[…] transgene insertion line 41.6 at 29 degC; type: functional
Drosophila melanogaster [9] = test: Increase in mean life span of Drosophila melanogaster GAL-4/UAS--[…] transgene insertion line 41.6 at 25 degC; type: functional
Outline: (§4)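 da-GAL4-driven UAS–R8-12 insertion line 41.6 male adults were maintained at 25 °C and followed by survival curves. Mean and maximal adult lifespans are the average of two independent trials, with about 90 to 120 flies per curve.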

[10] = Binding affinity to G-protein coupled receptor MthW12S mutant of Drosophila melanogaster 300 nM by fluorescence microscopy
Outline: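 Intrinsic Trp fluorescence with excitation at 295 nm. 300 nM peptide was titrated with Trp-less Mth W120S ectodomain, emission read at 345 nm, in 10 mM KH2PO4 pH 7.2, 150 mM NaCl. Complexes were mixed for 5 min in a stirred cell before reading. KD came from the titration.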

Drosophila melanogaster [11] = test: Increase in maximal life span of Drosophila melanogaster GAL-4/UAS--[…] transgene insertion line 41.6 at 25 degC; type: functional; outline: as §4
Drosophila melanogaster [12] = test: Increase in life span of Drosophila melanogaster GAL-4/UAS--[…] transgene insertion line 11.1 at 29 degC; type: functional
Drosophila melanogaster [13] = test: Increase in mean life span of Drosophila melanogaster GAL4/UAS--[…] transgene insertion line 41.6 at 29 degC; type: functional
Drosophila melanogaster [14] = test: Increase in life span of Drosophila melanogaster GAL-4/UAS--[…] transgene insertion line 41.2 at 29 degC; type: functional
[15] = biological target: T2, G-protein coupled receptor Mth (Drosophila melanogaster); test: Binding affinity to Drosophila melanogaster full-length Mth-GFP transfected into CHO cells at 150 nM by fluorescence microscopy
[16] = biological target: T2, G-protein coupled receptor Mth (Drosophila melanogaster); test: Binding affinity to Drosophila melanogaster Mth ectodomain at 100 nM measured by SPR; outline: as §2
[17] = biological target: T2, G-protein coupled receptor Mth (Drosophila melanogaster); test: Binding affinity to Drosophila melanogaster Mth ectodomain at 900 nM measured by SPR; outline: as §2
Drosophila melanogaster [18] = test: Displacement of radiolabeled full-length R8-04 mRNA from Drosophila melanogaster Mth ectodomain at 10 uM; outline: as §3
[19] = biological target: T2, G-protein coupled receptor Mth (Drosophila melanogaster); test: Binding affinity to Drosophila melanogaster Mth ectodomain at 300 nM measured by SPR; outline: as §2
[20] = biological target: T2, G-protein coupled receptor Mth (Drosophila melanogaster); test: Binding affinity to Drosophila melanogaster Mth ectodomain at 1500 nM measured by SPR; outline: as §2

pIC50 [1]: 6.94
pKd [2]: 7.74
Compound: CC[C@H](C)[C@H](NC(=O)[C@H](C)NC(=O)[C@H](CCCNC(=N)N)NC(=O)[C@H](CCC(N)=O)NC(=O)[C@@H](NC(=O)[C@H](Cc1c[nH]c2ccccc12)NC(=O)[C@@H](NC(=O)[C@H](C)NC(=O)[C@H](CCCNC(=N)N)NC(=O)[C@@H]1CCCN1C(=O)[C@H](C)N)C(C)C)[C@@H](C)CC)C(=O)N[C@@H](CCC(N)=O)C(=O)N[C@@H](C)C(=O)N[C@@H](CCSC)C(=O)N[C@@H](Cc1ccccc1)C(=O)N[C@@H](CCCNC(=N)N)C(=O)N[C@@H](CC(C)C)C(=O)N[C@@H](C)C(=O)N[C@@H](CO)C(=O)N[C@@H](CCCNC(=N)N)C(=O)N[C@@H](CCC(N)=O)C(=O)N[C@@H](CCC(=O)O)C(=O)N[C@@H](CO)C(=O)N[C@@H](CCCCN)C(=O)N[C@@H](C)C(=O)N[C@@H](Cc1ccccc1)C(=O)N[C@@H](CC(N)=O)C(=O)O

pKd [2]: > 7.52
Compound: H-GDDMYRIREFLANYRPIWVMRSNLAQL-OH

Activity [4]: inactive
Compound: H-MAPRAVWIQAAIQAMFRLA-OH

Activity (Drosophila melanogaster [5]): 96%
Activity (Drosophila melanogaster [6]): 79%
Activity (Drosophila melanogaster [7]): inactive
pKd [2]: 7.51
Compound: H-NVSWGSFPSSWLQRYYLAKRREADVTL-OH

pKd [2]: > 7.52
Compound: H-RYVWYLRTKHRRSLRLRSACARGSSA-OH

The remaining lines, values behind:

Compound: CC[C@H](C)[C@H](NC(=O)[C@H](C)NC(=O)[C@H](CCCNC(=N)N)NC(=O)[C@H](CCC(N)=O)NC(=O)[C@@H](NC(=O)[C@H](Cc1c[nH]c2ccccc12)NC(=O)[C@@H](NC(=O)[C@H](C)NC(=O)[C@H](CCCNC(=N)N)NC(=O)[C@@H]1CCCN1C(=O)[C@@H](C)N)C(C)C)[C@@H](C)CC)C(=O)N[C@@H](CCC(N)=O)C(=O)N[C@@H](C)C(=O)N[C@@H](CCSC)C(=O)N[C@@H](Cc1ccccc1)C(=O)N[C@@H](CCCNC(=N)N)C(=O)N[C@@H](CC(C)C)C(=O)N[C@@H](C)C(=O)N[C@@H](CO)C(=O)N[C@@H](CCCNC(=N)N)C(=O)N[C@@H](CCC(N)=O)C(=O)N[C@@H](CCC(=O)O)C(=O)N[C@@H](CO)C(=O)N[C@@H](CCCCN)C(=O)N[C@@H](C)C(=O)N[C@@H](Cc1ccccc1)C(=O)N[C@@H](CC(N)=O)C(=O)O
inhibition [3]: inactive

Compound: H-MAPRAVAIQRAIQAMFRLAGY-OH
Activity [4]: inactive

Compound: H-RLVWIVRSRHFGPRLRMALLGSDRKMW-OH
inhibition [3]: inactive
Activity (Drosophila melanogaster [8]): 26%
Activity (Drosophila melanogaster [9]): 49%
pKd [10]: 7.82
Activity (Drosophila melanogaster [11]): 36%
Activity (Drosophila melanogaster [12]): 40%
Activity (Drosophila melanogaster [13]): 38%
pIC50 [1]: 7.35
pKd [2]: 7.74
Activity (Drosophila melanogaster [14]): 31%
Activity [15]: Active

Compound: H-VRIGYTSKPGGMNPGNSYTMSIIRMLI-OH
Activity [16]: Active
Activity [17]: Active
Activity (Drosophila melanogaster [18]): 94%
Activity [19]: Active
pKd [2]: 6.49
Activity [20]: Active
